The source made the active and inactive calls. No cut-off for these calls is given here.
Key:
[1] = Drug uptake in cytoplasm of human MCF7 cells at 100 to 500 nM after 45 mins by spinning disk confocal microscopy; assay type: ADME, cell-based; conditions: mcf7, 0.75 h, 0.5 µM
Outline: (§1)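 MCF7 cells seeded in chamber slides 24 h ahead, treated 45 min with 100 or 500 nM ligand, fixed in 2% PFA for 30 min at 37 °C, washed with PBS. Spinning-disk confocal imaging, background-corrected; subcellular localization assessed, nuclear signal from pixel intensity profiles. Excitation 405, 488 or 561 nm depending on fluorophore.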

[2] = Drug uptake in vesicle of human MCF7 cells at 100 to 500 nM after 45 mins by spinning disk confocal microscopy; assay type: ADME, cell-based; conditions: mcf7, 0.75 h, 0.5 µM; outline: as §1
MCF7 [3] = assay: Cellular uptake in human MCF7 cells at 25 to 100 nmol/L after 45 mins […]; assay type: ADME, cell-based; conditions: mcf7, 0.75 h
[4] = Drug uptake in perinuclear region of human MCF7 cells at 100 nM after 45 mins by spinning disk confocal microscopy; assay type: ADME, cell-based; conditions: mcf7, 0.75 h, 0.1 µM; outline: as §1
MCF7 [5] = assay: Binding affinity to sigma 2 receptor overexpressed in human MCF7 cells assessed as compound internalization by measuring cellular accumulation at 25 nmol/L after 45 mins by flow cytometry in presence of cis-1-cyclohexyl-4-[4-(2,6-difluorophenyl)cyclohexyl]piperazine; assay type: cell-based
MCF7 [6] = assay: Binding affinity to sigma 2 receptor overexpressed in human MCF7 cells assessed as compound internalization by measuring cellular accumulation at 25 nmol/L after 45 mins by flow cytometry in presence of PB28; assay type: cell-based
MCF7 [7] = assay: Cellular uptake in human MCF7 cells at 50 to 100 nM after 20 to 40 mins by spinning disk confocal microscopy; assay type: ADME, cell-based; conditions: mcf7, 0.1 µM
Outline: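 Live and fixed MCF7 cells imaged by spinning-disk confocal microscopy from 50 nM ligand onward; intracellular fluorescence intensity followed over time after treatment. Excitation 405 nm […], 488 nm (green) or 561 nm (red channel), according to fluorophore.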

[8] = Drug uptake in nucleus of human MCF7 cells at 500 nM after 45 mins by spinning disk confocal microscopy; assay type: ADME, cell-based; conditions: mcf7, 0.75 h, 0.5 µM; outline: as §1
[9] = molecular target: Sigma non-opioid intracellular receptor 1 (Cavia porcellus, UniProt Q60492); assay: Displacement of (+)-[3H]pentazocine from Dunkin guinea pig brain sigma 1 receptor
[10] = Displacement of [3H]DTG from Wistar Hannover rat liver sigma 2 receptor
MCF7 [11] = assay: Binding affinity to sigma 2 receptor in human MCF7 cells at 100 nmol/L after 45 mins by FACS analysis in presence of DTG and (+)-pentazocine; assay type: cell-based
[12] = Displacement of [3H]DTG from sigma 2 receptor in human MCF7 cells after 45 mins by FACS analysis; assay type: cell-based
[13] = Displacement of 2-(6-{1-[3-(4-Cyclohexylpiperazin-1-yl)propyl]-1,2,3,4-tetrahydronaphthalen-5-yloxy}hexyl)-5-dimethylamino-1H-isoindole-1,3(2H)-dione from sigma 2 receptor in human MCF7 cells after 45 mins by FACS analysis; assay type: cell-based
Outline: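 Intact, nonpermeabilized MCF7 cells incubated with competitor at 0.1 nmol/L–10 μmol/L followed by 100 nmol/L fluorescent σ2 tracer for 45 min at 37 °C. Washed twice with PBS, detached with dissociation solution, resuspended in PBS. Flow cytometry at 530 nm band-pass, 10 000 events; IC50 taken from displacement curve.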

Sequence of Sigma non-opioid intracellular receptor 1 (Q60492 whole entry): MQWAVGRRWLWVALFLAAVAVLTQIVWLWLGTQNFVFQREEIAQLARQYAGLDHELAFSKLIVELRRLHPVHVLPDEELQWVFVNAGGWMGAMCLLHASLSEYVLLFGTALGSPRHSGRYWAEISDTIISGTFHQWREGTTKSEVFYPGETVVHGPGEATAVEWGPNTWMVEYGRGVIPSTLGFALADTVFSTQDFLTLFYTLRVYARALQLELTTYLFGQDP

Drug uptake [1] | Drug uptake [2] | Drug uptake (MCF7 [3]) | Drug uptake [4] | Drug uptake (MCF7 [7]) | Drug uptake [8] | Ki [9] [nM] | Ki [10] [nM] | IC50 [12] [nM] | IC50 [13] [nM] | Compound | Activity (MCF7 [5]) | Activity (MCF7 [6]) | Activity (MCF7 [11])
Active | Active | Active | Active | Active | Active | – | – | – | – | O=[N+]([O-])c1ccc(NCCCCCCOc2cccc3c2CCCC3CCCN2CCN(C3CCCCC3)CC2)c2nonc12 (stereo not given) | inactive | inactive | –
– | – | – | – | – | – | 258 | 31.2 | – | – | O=[N+]([O-])c1ccc(NCCCCCCCCCCOc2cccc3c2CCCC3CCCN2CCN(C3CCCCC3)CC2)c2nonc12 (stereo not given) | – | – | –

More lines, now with the values behind:

Compound | Drug uptake [1] | Drug uptake [2] | Drug uptake (MCF7 [3]) | Drug uptake [4] | Drug uptake (MCF7 [7]) | Drug uptake [8] | Ki [9] [nM] | Ki [10] [nM] | IC50 [12] [nM] | IC50 [13] [nM] | Activity (MCF7 [5]) | Activity (MCF7 [6]) | Activity (MCF7 [11])
CN(C)c1ccc2c(c1)C(=O)N(CCCCCCOc1cccc3c1CCCC3CCCN1CCN(C3CCCCC3)CC1)C2=O (stereo not given) | Active | Active | Active | Active | Active | Active | 5.37 | 6.9 | – | – | inactive | inactive | inactive
Nc1ccc2c3c(cccc13)C(=O)N(CCCCCCOc1cccc3c1CCCC3CCCN1CCN(C3CCCCC3)CC1)C2=O (stereo not given) | Active | Active | Active | Active | Active | Active | 156 | 6.57 | – | – | inactive | inactive | –
CCN(CC)c1ccc2cc(/C=C/C3=[N+](CCCCCC(=O)NCCCCCCOc4cccc5c4CCCC5CCCN4CCN(C5CCCCC5)CC4)c4ccccc4C3(C)C)c(=O)oc2c1.[Br-] (stereo not given) | Active | Active | – | Active | Active | Active | 235 | 161 | – | – | – | – | –
COc1cccc2c1CCCC2CCCN1CCN(C2CCCCC2)CC1 (stereo not given) | – | – | – | – | – | – | – | – | 1.2 | 4.27 | – | – | –

— ChEMBL document CHEMBL3259578, “Novel derivatives of 1-cyclohexyl-4-[3-(5-methoxy-1,2,3,4-tetrahydronaphthalen-1-yl)propyl]piperazine (PB28) with improved fluorescent and σ receptors binding properties” (J Med Chem, 2014)
